# This is a sample that favours compounds with a hit; in the whole collection about 3.5% have one here.
# MrgX1 PAM – human MrgX1 positive allosteric modulation, primary screen; MrgX1-HEK293, Fluo-4 calcium flux, FDSS; active compounds read high; B-score at 10 µM; 0.63% of 310,000 active;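 active = plate-corrected calcium response at least 3 library SD above typical, normal starting fluorescence, not activating the receptor alone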;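 also: compound read alongside a low EC10 to EC30 dose of BAM8-22 agonist; peak minus trough fluorescence over baseline measured at the second addition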
# Target sequence (Q96LB2 whole entry, looked up): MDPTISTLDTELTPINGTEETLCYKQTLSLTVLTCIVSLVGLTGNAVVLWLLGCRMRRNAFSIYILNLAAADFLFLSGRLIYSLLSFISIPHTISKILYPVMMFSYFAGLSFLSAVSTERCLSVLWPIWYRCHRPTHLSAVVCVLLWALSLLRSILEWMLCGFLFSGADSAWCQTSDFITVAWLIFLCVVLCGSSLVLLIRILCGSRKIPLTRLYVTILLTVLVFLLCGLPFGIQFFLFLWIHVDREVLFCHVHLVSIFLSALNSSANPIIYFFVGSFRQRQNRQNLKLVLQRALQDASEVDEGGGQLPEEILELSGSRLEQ
# RGS4 act – RGS4 potentiation or activation | B-score at 10 µM | 0.92% of 310,000 active | HEK293 M3R/inducible RGS4, carbachol calcium flux Fluo4; active compounds read low;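 active = B-score of the integrated calcium signal more than 4 SD below the library mean, with starting fluorescence not abnormally high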;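 also: negative B-score means reduced calcium response which marks RGS4 activation or potentiation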
#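 System: HEK293 FlpIn-TREx cells, stable M3R, doxycycline-inducible RGS4. Timing: overnight RGS4 induction, 30 min dye load 37 °C, 20 min compound RT. Also added: carbachol, ECmax concentration. Measured by: Fluo4 fluorescence kinetic imaging of calcium. Evaluation: integrated calcium ratio converted to B score.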
# MrgX1 antagonist – antagonists of human MrgX1 receptor; Q96LB2; MRGX1-HEK293 calcium flux, Fluo-4, BAM8-22 antagonism; active compounds read low; B-score at 10 µM; 1.3% of 310,000 active;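 active = calcium-response B-score plate-corrected more than 3 library SD below zero, starting fluorescence within 5 deviations, no agonist response on first addition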;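 also: peak minus trough fluorescence over baseline after final BAM8-22 challenge near maximal dose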
# MrgX1 agonist – human MrgX1 receptor agonism, primary screen | Q96LB2 | MrgX1-HEK293 cells, Fluo-4 calcium fluorescence, agonist mode; active compounds read high | B-score at 10 µM | 0.44% of 310,000 active;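 active = calcium response B-score plate-corrected fluorescence ratio at least 3 library SD, with starting fluorescence B-score inside 5 SD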
#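 Material: MrgX1-expressing HEK293 cells / Dosing: compound as first of three additions / Incubation: overnight seeding, then 1 h dark dye loading / Signal: Fluo-4 NW calcium fluorescence / Evaluation: B-scored fluorescence response ratio / Benchmarks: positive and negative control wells on each plate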
# RGS4 inh – inhibitors of human RGS4; B-score at 10 µM; 0.45% of 310,000 active; P49798; HEK293 M3R/RGS4 inducible, Fluo-4 calcium flux; active compounds read high; triggered by carbachol at its EC20;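 active = B-score, a plate-corrected calcium signal, over three deviations above library mean, with baseline fluorescence within five deviations of library mean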;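 also: RGS4 expression induced by doxycycline in cells with stable M3 receptor; B-score is computed from the integrated fluorescence ratio over baseline after carbachol; higher B-score means a larger calcium signal and so more RGS4 inhibition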
# MrgX1 allo conf – human MrgX1 positive allosteric modulation, re-confirmation. activation (ratio percentage), % at 10 µM. shares compounds with MrgX1 PAM. MrgX1-HEK293, Fluo-4 calcium fluorescence, FDSS. 13% of 1,200 active. AID 602413;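 active = ratio at least 3 SD above the weak peptide control, stable starting fluorescence, no direct agonism earlier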;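 also: compound followed by low BAM8-22 agonist challenge near EC20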
# HEK293 Ca flux – activity in parental HEK293 cells lacking MrgX1; shares compounds with MrgX1 antagonist; Fluo-4 calcium fluorescence, FDSS; fluorescence ratio F(max-min)/F0 at 10 µM; 2% of 4,000 active; AID 624111;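 active = duplicate-averaged calcium fluorescence ratio at least three times the standard deviation of buffer wells, a nonspecific response in parental cells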
# HEK293 Ca counter – activity in parental HEK293 cells without MrgX1; shares compounds with MrgX1 antagonist; parental HEK293 calcium flux, Fluo-4 fluorescence ratio; active compounds read high; fluorescence ratio F(max-min)/F0 at 10 µM; 0.4% of 4,000 active;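 active = calcium fluorescence ratio, averaged over duplicates, at least 3 SD of the buffer-well ratio, meaning a nonspecific response in receptor-free cells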;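 also: untransfected parental HEK293 lacking MrgX1 used as counterscreen for MrgX1 allosteric activators; fluorescence change taken during the second addition on a kinetic imager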
# HEK293 Ca cntr2 – MrgX1 activator counter-screen hit in parental HEK293 cells; shares compounds with MrgX1 antagonist; Fluo-4 calcium fluorescence (FDSS); active compounds read high; fluorescence ratio F(max-min)/F0 at 10 µM; 8.7% of 4,000 active;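 active = calcium fluorescence ratio at least three times the spread of buffer wells, meaning a non-specific response in parental cells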
# The depositor's hits bear a star; i = inactive; x = no result shown.
SMILES,MrgX1 PAM,RGS4 act,MrgX1 antagonist,MrgX1 agonist,RGS4 inh,MrgX1 allo conf,HEK293 Ca flux,HEK293 Ca counter,HEK293 Ca cntr2
Cc1ccc(-c2csc(NC(=O)c3cccc(C)c3)c2C(=O)O)cc1,6.6*,i,i,i,i,i,i,i,i
COc1ccc(-c2cc(C(=O)N3CCN(c4ncccn4)CC3)c3ccccc3n2)c(OC)c1,7.4*,i,i,i,i,i,i,i,71*
CNC(=O)Nc1cc(C(F)(F)F)cc(C(F)(F)F)c1,i,i,i,i,i,x,x,x,x
Nc1ccc2nc(SCc3cccc(F)c3)sc2c1,9.2*,i,i,i,i,i,i,i,i
Cc1cccc(C)c1NC(=O)CN(C)C(=O)c1cccc(S(=O)(=O)N2CCN(c3ccc(F)cc3)CC2)c1,9*,i,i,i,i,i,i,i,i
COc1ccc(NS(=O)(=O)c2cccc(C(=O)NNC(=O)c3cccn3C)c2)cc1,i,i,i,i,i,x,x,x,x
Cc1ccc[n+](C2C(c3ccc([N+](=O)[O-])cc3)C(C#N)=C([S-])NC2(O)C2CC2)c1 (stereo not given),i,i,i,i,i,x,x,x,x
NS(=O)(=O)c1ccc(CCNC(=O)CN2C(=O)COc3ccc(S(=O)(=O)N4CCCC4)cc32)cc1,i,i,i,i,i,x,x,x,x
CNC(=S)N(CCc1c(C)[nH]c2ccc(Cl)cc12)Cc1cccnc1,i,i,i,i,i,x,x,x,x
Cc1cc(C)c2nc(N3CCCC(C(=O)NCCCN4CCOCC4)C3)sc2c1 (stereo not given),i,i,i,i,i,x,x,x,x
COc1ccccc1C(=O)Nc1ccc(Br)cc1C,i,i,i,i,i,x,x,x,x
Cn1c(C(=O)O)c(CC(=O)N2CCC(Cc3ccccc3)CC2)c2ccccc21,i,i,i,i,i,x,x,x,x
COc1cccc(C(=O)Nc2nnc(-c3ccccc3)s2)c1OC,10*,i,i,i,i,i,i,i,i
Cn1c(CN2CCCC2)nc2cc(NC(=O)c3ccc(Cl)cc3)ccc21,9*,i,i,i,i,i,i,i,i
Cc1ccsc1C(=O)OCC(=O)N1CCc2ccccc2C1,8.9*,i,i,i,i,i,i,i,i
CC(=O)NC(Cc1c[nH]c2ccccc12)C(=O)OCC(=O)N1CCCCCC1 (stereo not given),i,i,i,i,i,x,x,x,x
Cc1cccc2cc3ccccc3nc12,9.2*,i,i,i,i,i,i,i,i
O=C(Nc1nccs1)C1C2/C=C\CCCCC21 (stereo not given),12*,i,i,i,i,i,i,i,i
COC(=O)C(NC(=O)c1cccnc1Cl)C(C)C (stereo not given),i,i,i,i,i,x,x,x,x
CC(C)CC(CO)N1CCN(C(=O)c2cccc(C(F)(F)F)c2)CCC1=O (stereo not given),10*,i,i,i,i,i,i,i,i
Cc1nn(-c2ccc(F)cc2)c(C)c1CN1CCN(CCC(C)C)C(CCO)C1 (stereo not given),i,i,i,i,i,x,x,x,x
CC(/C=C1\SC(=Nc2cccnc2)NC1=O)=C\c1ccccc1,i,i,i,i,i,x,x,x,x
COc1ccc(CNc2cccc(F)c2)cc1Br,6.5*,i,i,i,i,i,i,i,i
Cc1ccc(Nc2nnc(SCC3CCCCO3)s2)cc1 (stereo not given),8.5*,i,i,i,i,i,i,i,i
